Data set [1] has as its system Staphylococcus aureus. The experiment in a line: Antibacterial activity against linezolid-resistant Staphylococcus aureus after 16 hrs by NCCLS agar dilution method. In kind it is functional. In short, it runs like this: (§1)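 Agar dilution MIC. Stocks were 320 μg/mL in 50% aqueous DMSO, 2-fold serially diluted in sterile water, then diluted 10-fold into Mueller–Hinton agar to give 16–0.03125 μg/mL final. Organisms were grown in MH broth at 35 °C for 8 h and adjusted to 0.5 McFarland. They were spotted onto drug-containing plates with a multipoint inoculator and incubated at 35 °C for 16 h. Linezolid was the positive control.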
(In general: Agar dilution tests growth on a series of plates holding different concentrations.)

Data set [2] has as its system Enterococcus faecalis. The experiment in a line: Antibacterial activity against Enterococcus faecalis after 16 hrs by NCCLS agar dilution method. The data set is classed as functional. In short, it runs like this: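 Agar dilution MIC per NCCLS, 6 E. faecalis strains. Stock was 320 μg/mL in 50% water/DMSO, serially 2-fold diluted in sterile water, then 10-fold into Mueller–Hinton agar to give 16–0.03125 μg/mL final. Inocula came from MH broth cultures grown 8 h at 35 °C, adjusted to 0.5 McFarland and spotted by multipoint inoculator. Plates were read after 16 h at 35 °C.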

Data set [3] relates to Staphylococcus aureus. The experiment in a line: Antibacterial activity against Staphylococcus aureus ATCC 29213 after 16 hrs by NCCLS agar dilution method. The data set is classed as functional. As to conditions: ATCC 29213, 16 h. In a few lines: as §1
The subject of data set [4] is Staphylococcus epidermidis. In words: Antibacterial activity against linezolid-resistant Staphylococcus epidermidis after 16 hrs by NCCLS agar dilution method. In kind it is functional. In short, it runs like this: as §1
A further data set relates to Enterococcus faecium. The experiment in a line: Antibacterial activity against linezolid-resistant Enterococcus faecium after 16 hrs by NCCLS agar dilution method. The data set is classed as functional. In a few lines:
as §1

The subject of data set [5] is Staphylococcus epidermidis. In words: Antibacterial activity against methicillin-resistant Staphylococcus epidermidis after 16 hrs by NCCLS agar dilution method. In kind it is functional. In a few lines:
as §1

For the next data set, the system named is Streptococcus pneumoniae. In words: Antibacterial activity against penicillin-resistant Streptococcus pneumoniae after 16 hrs by NCCLS agar dilution method. The data set is classed as functional. In short, it runs like this:
as §1

In data set [6] the test system is Staphylococcus aureus. The experiment in a line: Antibacterial activity against methicillin-resistant Staphylococcus aureus after 16 hrs by NCCLS agar dilution method. The data set is classed as functional. In a few lines: as §1
Data set [7] concerns Staphylococcus epidermidis. In words: Antibacterial activity against methicillin-sensitive Staphylococcus epidermidis after 16 hrs by NCCLS agar dilution method. The data set is classed as functional. In a few lines:
as §1

Data set [8] deals with Enterococcus faecalis. The experiment in a line: Antibacterial activity against linezolid-resistant Enterococcus faecalis after 16 hrs by NCCLS agar dilution method. The data set is classed as functional. In short, it runs like this: as §1
The subject of data set [9] is Staphylococcus aureus. The experiment in a line: Antibacterial activity against methicillin-sensitive Staphylococcus aureus after 16 hrs by NCCLS agar dilution method. The data set is classed as functional. In a few lines:
as §1

For a further data set, the target named is hERG (KCNH2) (Homo sapiens, UniProt Q12809). The experiment in a line: Inhibition of human ERG at 30 uM relative to control.
Sequence of hERG (KCNH2) (Q12809 whole entry): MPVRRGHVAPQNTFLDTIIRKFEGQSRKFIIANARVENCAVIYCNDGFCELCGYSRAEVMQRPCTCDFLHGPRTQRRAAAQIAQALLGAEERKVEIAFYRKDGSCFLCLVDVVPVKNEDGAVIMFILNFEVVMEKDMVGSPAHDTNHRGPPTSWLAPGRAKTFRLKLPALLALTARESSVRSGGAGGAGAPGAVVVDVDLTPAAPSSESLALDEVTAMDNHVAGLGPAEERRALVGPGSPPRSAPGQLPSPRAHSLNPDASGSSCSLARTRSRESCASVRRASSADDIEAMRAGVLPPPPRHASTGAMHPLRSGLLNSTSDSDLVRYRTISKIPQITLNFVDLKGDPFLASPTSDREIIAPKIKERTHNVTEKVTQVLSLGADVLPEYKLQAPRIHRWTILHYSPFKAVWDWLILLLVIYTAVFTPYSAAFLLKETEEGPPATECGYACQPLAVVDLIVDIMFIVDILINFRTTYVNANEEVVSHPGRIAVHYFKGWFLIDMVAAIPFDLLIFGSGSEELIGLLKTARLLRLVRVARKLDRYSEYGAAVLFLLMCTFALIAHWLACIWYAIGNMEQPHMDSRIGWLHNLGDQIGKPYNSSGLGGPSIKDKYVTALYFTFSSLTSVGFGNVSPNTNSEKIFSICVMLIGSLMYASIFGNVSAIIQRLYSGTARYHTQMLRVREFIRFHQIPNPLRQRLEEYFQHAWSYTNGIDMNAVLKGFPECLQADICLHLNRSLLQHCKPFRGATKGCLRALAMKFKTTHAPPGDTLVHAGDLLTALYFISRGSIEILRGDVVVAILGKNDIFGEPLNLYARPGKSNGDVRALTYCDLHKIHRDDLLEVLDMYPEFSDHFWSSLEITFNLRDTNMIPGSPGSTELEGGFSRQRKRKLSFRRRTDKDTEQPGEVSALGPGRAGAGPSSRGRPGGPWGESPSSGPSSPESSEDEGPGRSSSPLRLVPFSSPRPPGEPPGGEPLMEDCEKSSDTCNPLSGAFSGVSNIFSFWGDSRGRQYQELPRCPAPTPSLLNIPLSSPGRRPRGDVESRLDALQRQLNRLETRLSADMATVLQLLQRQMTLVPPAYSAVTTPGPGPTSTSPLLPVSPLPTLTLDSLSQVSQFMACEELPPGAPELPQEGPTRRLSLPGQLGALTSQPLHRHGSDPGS
Data set [10] is described as follows: Aqueous solubility of the compound. The settings on record: aqueous (not further specified).
Data set [11] in a line: Tmax in Sprague-Dawley rat at 10 mg/kg, po by LC-MS analysis. The data set is classed as ADME, organism-based. The arrangement: dose 10 mg/kg, route oral. As to conditions: in vivo. In a few lines:
(§2)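 Rats were dosed orally or by intravenous injection. For prodrugs, all parameters were based on the active parent antibacterial detected in plasma, and each prodrug dose was also given as an equivalent parent dose. Parameters were Cmax, Tmax, elimination T1/2, AUC from the concentration–time curve, clearance and oral bioavailability F.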

A short description of data set [12]: Elimination half life in Sprague-Dawley rat at 10 mg/kg, po by LC-MS analysis. In kind it is ADME, organism-based. The arrangement: dose 10 mg/kg, route oral. As to conditions: in vivo, read-out: beta t1/2 (converted). In a few lines: as §2
Data set [13] can be described thus: Cmax in Sprague-Dawley rat at 10 mg/kg, po by LC-MS analysis. The data set is classed as ADME, organism-based. The arrangement: dose 10 mg/kg, route oral. The settings on record: in vivo. In short, it runs like this: as §2
The nature of data set [14]: AUC in Sprague-Dawley rat at 10 mg/kg, po by LC-MS analysis. The settings on record: Sprague-Dawley, plasma. The arrangement: dose 10 mg/kg, route oral. In kind it is ADME, organism-based, Plasma. In a few lines: as §2
For data set [15], the target named is Voltage-gated inwardly rectifying potassium channel KCNH2 (Homo sapiens, UniProt Q12809).
Sequence of Voltage-gated inwardly rectifying potassium channel KCNH2 (Q12809 whole entry): as above
Data set [16] is described as follows: AUC in Sprague-Dawley rat at 10 mg/kg, iv by LC-MS analysis. The arrangement: dose 10 mg/kg, route intravenous. The settings on record: plasma. In kind it is ADME, organism-based. In a few lines:
(§3)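 Rats dosed orally or by intravenous injection. AUC is the area under the plasma concentration–time curve. For the prodrug entries, all PK values were based on the amount of the active parent antibacterial detected, not the administered prodrug.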

A short description of data set [17]: Cmax in Sprague-Dawley rat at 15 mg/kg, po by LC-MS analysis. As to conditions: in vivo. The data set is classed as ADME, organism-based. The arrangement: dose 15 mg/kg, route oral. In short, it runs like this: as §2
The nature of data set [18]: Elimination half life in Sprague-Dawley rat at 15 mg/kg, po by LC-MS analysis. In kind it is ADME, organism-based. The arrangement: dose 15 mg/kg, route oral. The settings on record: in vivo, read-out: beta t1/2 (converted). In a few lines:
as §2

Data set [19] can be described thus: Tmax in Sprague-Dawley rat at 15 mg/kg, po by LC-MS analysis. As to conditions: in vivo. The arrangement: dose 15 mg/kg, route oral. The data set is classed as ADME, organism-based. In short, it runs like this:
as §2

Data set [20] in a line: Oral bioavailability in Sprague-Dawley rat at 15 mg/kg. As to conditions: in vivo. The data set is classed as ADME, organism-based. In a few lines:
as §2

Data set [21] is described as follows: Elimination half life in Sprague-Dawley rat at 10 mg/kg, iv by LC-MS analysis. In kind it is ADME, organism-based. The arrangement: dose 10 mg/kg, route intravenous. As to conditions: in vivo, read-out: beta t1/2 (converted). In a few lines:
as §2

Data set [22] is described as follows: AUC in Sprague-Dawley rat at 15 mg/kg, po by LC-MS analysis. In kind it is ADME, organism-based. The arrangement: dose 15 mg/kg, route oral. As to conditions: plasma. In short, it runs like this: as §3
Data set [23] can be described thus: Clearance in Sprague-Dawley rat at 10 mg/kg, iv by LC-MS analysis. In kind it is ADME, organism-based. The arrangement: dose 10 mg/kg, route intravenous. As to conditions: in vivo. In a few lines:
as §2

pIC50: −log10 of the molar value. In brackets after ≈: the same amount, converted by molar mass.

Usually MIC stands for the lowest concentration that inhibits growth of the organism. Low values mean inhibition by little substance, high ones a need for much substance. The term inhibition denotes the relative decrease from the control value, in per cent. A high value points to strong suppression. With `C[C@@H](O)C(=O)c1ccc(-c2ccc3c(c2)OC[C@H]2[C@H](CO)OC(=O)N32)cn1`, the minimum inhibitory concentration (MIC) against Staphylococcus aureus [1] was determined as 8 µg/mL (≈ 21.6 µM); in the data set on Enterococcus faecalis [2] it was 1 µg/mL (≈ 2.7 µM); in the data set with Staphylococcus aureus [3] it was 0.25 µg/mL (≈ 0.675 µM); in data set [4], 4 µg/mL (≈ 10.8 µM); in the data set on Enterococcus faecium it was 4 µg/mL (≈ 10.8 µM); in data set [5], 0.125 µg/mL (≈ 0.338 µM). Also, the MIC in the data set with Streptococcus pneumoniae is 0.25 µg/mL (≈ 0.675 µM); with Staphylococcus aureus [6], 0.125 µg/mL (≈ 0.338 µM); in data set [7], 0.125 µg/mL (≈ 0.338 µM); with Enterococcus faecalis [8], 4 µg/mL (≈ 10.8 µM); with Staphylococcus aureus [9], 0.25 µg/mL (≈ 0.675 µM). The compound further showed an inhibition at 30 µM on hERG (KCNH2) of 18.4%.

By solubility is commonly meant how much of the substance goes into solution per volume. A word on the Tmax: it is the time from dosing to the highest level. As usually defined, the Cmax is the peak of the concentration-time curve. One may read the AUC as the area under the concentration-time curve, a measure of exposure. Lower therefore signals low exposure. For `N#Cc1ccc(-c2ccc3c(c2)OC[C@H]2[C@H](COP(=O)([O-])[O-])OC(=O)N32)cn1.[Na+].[Na+]`, in [10], the solubility was 15 mg/mL. Also, the Tmax in data set [11] was determined as 1.31 h. Besides, the half-life in data set [12] is 190 min. This compound had a Cmax in data set [13] of 15.2 ng/mL. In data set [14], the AUC was 81.1 ng·h/mL.

As to `O=C1O[C@@H](CO)[C@@H]2COc3cc(-c4ccc(Cn5cncn5)nc4)ccc3N12`, the MIC in the data set on Staphylococcus aureus [1] is 16 µg/mL (≈ 42.2 µM); against Enterococcus faecalis [2], 1 µg/mL (≈ 2.64 µM); against Staphylococcus aureus [3], 1 µg/mL (≈ 2.64 µM); in [4] it was 8 µg/mL (≈ 21.1 µM); with Enterococcus faecium, 8 µg/mL (≈ 21.1 µM); in data set [5], 0.5 µg/mL (≈ 1.32 µM). The MIC against Streptococcus pneumoniae amounted to 0.5 µg/mL (≈ 1.32 µM); against Staphylococcus aureus [6] it was 0.5 µg/mL (≈ 1.32 µM); in data set [7] it was 0.5 µg/mL (≈ 1.32 µM); in the data set with Enterococcus faecalis [8] it was 8 µg/mL (≈ 21.1 µM); against Staphylococcus aureus [9], 0.5 µg/mL (≈ 1.32 µM).

For the compound `Cn1nnc(-c2ccc(-c3ccc(N4C[C@H](CO)OC4=O)cc3F)cn2)n1` [TEDIZOLID], the minimal inhibitory concentration (MIC) against Staphylococcus aureus [1] was found to be 8 µg/mL (≈ 21.6 µM); against Staphylococcus aureus [3], 0.25 µg/mL (≈ 0.675 µM); in [4], 2 µg/mL (≈ 5.4 µM); in the data set with Enterococcus faecium it was 2 µg/mL (≈ 5.4 µM); with Enterococcus faecalis [8] it was 2 µg/mL (≈ 5.4 µM).

As to `O=C1OCCN1c1ccc(-c2ccc3c(c2)OC[C@H]2[C@H](CO)OC(=O)N32)cn1`, the minimum inhibitory concentration (MIC) against Staphylococcus aureus [1] was found to be 16 µg/mL (≈ 41.7 µM); against Enterococcus faecalis [2] it was 1 µg/mL (≈ 2.61 µM); against Staphylococcus aureus [3] it was 0.5 µg/mL (≈ 1.3 µM); in data set [4], 2 µg/mL (≈ 5.22 µM); in the data set with Enterococcus faecium, 4 µg/mL (≈ 10.4 µM); in [5], 0.5 µg/mL (≈ 1.3 µM). Also, the minimal inhibitory concentration (MIC) was determined as 0.5 µg/mL (≈ 1.3 µM) with Streptococcus pneumoniae; 0.5 µg/mL (≈ 1.3 µM) in the data set with Staphylococcus aureus [6]; 0.5 µg/mL (≈ 1.3 µM) in data set [7]; 4 µg/mL (≈ 10.4 µM) against Enterococcus faecalis [8]; 0.5 µg/mL (≈ 1.3 µM) in the data set with Staphylococcus aureus [9].

In general, pIC50 refers to the negative decadic logarithm of the IC50, by convention in mol/L. `CC(=O)NC[C@@H]1OC(=O)N2c3ccc(-c4ccc(C#N)nc4)cc3OC[C@@H]12`: the negative logarithm of the IC50 (pIC50) in data set [15] was 5.56.

What is called bioavailability is the share of a dose that reaches the circulation, judged against a reference dose that is usually intravenous. Read a low bioavailability as little systemic uptake. For orientation: clearance means the volume of plasma or blood freed of the substance per unit of time. `O=C1OC(COP(=O)([O-])[O-])CN1c1ccc(-c2ccc3c(c2)OC[C@H]2[C@H](CO)OC(=O)N32)cn1.[Na+].[Na+]` (some centres not stated) came in with a solubility in data set [10] of 534 mg/mL. For the same compound, the results for the area under the curve (AUC) in [16] and in data set [22] were 4000 ng·h/mL and 1230 ng·h/mL, respectively. Also, the Cmax in [17] was found to be 650 ng/mL. In addition, the half-life was 96.6 min in data set [18] and 60 min in data set [21]. In addition, in [19], the time of peak concentration (Tmax) came out at 15 min. Besides, the bioavailability in [20] was determined as 19.7%. Also, the clearance in data set [23] was 33.8 mL/min/kg.

For the compound `N=C(N)NCCC[C@H](N)C(=O)O.N=C(N)NCCC[C@H](N)C(=O)O.O=C1OC(COP(=O)(O)O)CN1c1ccc(-c2ccc3c(c2)OC[C@H]2[C@H](CO)OC(=O)N32)cn1` (some centres not stated), the AUC in data set [16] turned out to be 1800 ng·h/mL; in data set [22] it was 914 ng·h/mL. The highest level in data set [17] (Cmax) was 416 ng/mL. The half-life in data set [18] is 87 min; in [21] it was 15.6 min. Besides, in data set [19], the Tmax was found to be 15 min. The bioavailability in data set [20] is 32.6%. In [23], this compound showed a clearance of 46.3 mL/min/kg.

Source of the values: ChEMBL document CHEMBL2321795, “Solubility-driven optimization of (pyridin-3-yl) benzoxazinyl-oxazolidinones leading to a promising antibacterial agent” (J Med Chem, 2013).
